Measurements taken from ChEMBL document CHEMBL1125377, “Phenothiazines as lipid peroxidation inhibitors and cytoprotective agents” (1992).
≈ marks a conversion by molar mass, not a printed value.

Species: Oryctolagus cuniculus
Experiment: In vitro inhibition of iron-dependent peroxidation of rabbit brain vesicular membrane lipids
Format: functional
Settings: not given
Summary of the method: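 Rabbit brain homogenized 10% w/v in 25 mM Tris-HCl with 0.15 M KCl, pH 7.5, spun 10000g for 15 min. The supernatant was given the agent in DMSO and incubated with ADP (220 μM) and FeCl3 (2 μM) at 37 °C for 1 h; the control was not incubated. TBARS read at 532 nm as MDA against a standard curve. Reported as MIC, the minimum tested concentration giving ≥50% inhibition.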

Compound | MIC [µM]
CN(C)CCOc1ccc2c(c1)Nc1ccccc1S2.CS(=O)(=O)O | 0.26
CN(C)CCOc1ccc2c(c1)Nc1ccccc1S2.Cl | 0.093

Same assay, conditions: Oryctolagus cuniculus; read-out: MIC

Compound | MIC [µM]
COc1ccc2c(c1C(=O)NCCN(C)C)Nc1ccccc1S2 | 2.6 (≈ 0.893 µg/mL)
CN(C)CCOc1ccc2c(c1C(=O)N(C)C)Nc1ccccc1S2 | 2.5 (≈ 0.894 µg/mL)
CN(C)CCCN1c2ccccc2Sc2ccc(Cl)cc21 [CHLORPROMAZINE] | 10 (≈ 3.19 µg/mL)
CN(C)CCCOc1ccc2c(c1)Nc1ccccc1S2 | 0.14 (≈ 0.0421 µg/mL)
OCCN1CCN(CCCc2ccc3c(c2)Nc2ccccc2S3)CC1 | 0.17 (≈ 0.0628 µg/mL)
CN(C)CCOc1ccc2c(c1)N(C)c1ccccc1S2 | 21 (≈ 6.31 µg/mL)
CN(C)CCCOc1ccc2c(c1)Sc1ccccc1N2 | 0.089 (≈ 0.0267 µg/mL)
CN(C)CCOc1ccc2c(c1)Sc1ccccc1N2 | 0.056 (≈ 0.016 µg/mL)
OCCN1CCN(CCOc2ccc3c(c2)Nc2ccccc2S3)CC1 | 0.068 (≈ 0.0253 µg/mL)
c1ccc2c(c1)Nc1ccccc1S2 [PHENOTHIAZINE] | 0.15 (≈ 0.0299 µg/mL)
NCCOc1ccc2c(c1)Nc1ccccc1S2 | 0.18 (≈ 0.0465 µg/mL)
